Consider 2 compounds from ChEMBL document CHEMBL4190389, “Synthesis and activity of di- or trisubstituted N-(phenoxyalkyl)- or N-{2-[2-(phenoxy)ethoxy]ethyl}piperazine derivatives on the central nervous system” (Bioorg Med Chem Lett, 2018).

Molecules are shown by their SMILES. Calls of active or inactive are those of the source. The rule behind the calls is not given here.

In data set [1] the target is T1, Adrenergic receptor alpha-1 (Rattus norvegicus, UniProt P15823+P23944+P43140).
T1 sequence (P15823 whole entry): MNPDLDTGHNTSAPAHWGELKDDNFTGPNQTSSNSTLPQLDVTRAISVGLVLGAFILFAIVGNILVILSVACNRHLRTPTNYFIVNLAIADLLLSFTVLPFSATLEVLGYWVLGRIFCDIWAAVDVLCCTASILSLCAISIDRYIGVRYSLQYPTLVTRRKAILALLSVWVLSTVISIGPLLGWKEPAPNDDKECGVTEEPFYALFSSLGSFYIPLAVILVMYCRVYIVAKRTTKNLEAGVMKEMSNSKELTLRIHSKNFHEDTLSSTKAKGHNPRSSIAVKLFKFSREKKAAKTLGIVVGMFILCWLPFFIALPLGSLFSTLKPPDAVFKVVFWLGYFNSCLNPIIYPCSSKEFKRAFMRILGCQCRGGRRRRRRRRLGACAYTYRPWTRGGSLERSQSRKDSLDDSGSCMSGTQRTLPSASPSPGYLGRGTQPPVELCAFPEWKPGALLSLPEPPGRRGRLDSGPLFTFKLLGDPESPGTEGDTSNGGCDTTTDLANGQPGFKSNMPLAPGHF
T1 sequence (P23944 whole entry): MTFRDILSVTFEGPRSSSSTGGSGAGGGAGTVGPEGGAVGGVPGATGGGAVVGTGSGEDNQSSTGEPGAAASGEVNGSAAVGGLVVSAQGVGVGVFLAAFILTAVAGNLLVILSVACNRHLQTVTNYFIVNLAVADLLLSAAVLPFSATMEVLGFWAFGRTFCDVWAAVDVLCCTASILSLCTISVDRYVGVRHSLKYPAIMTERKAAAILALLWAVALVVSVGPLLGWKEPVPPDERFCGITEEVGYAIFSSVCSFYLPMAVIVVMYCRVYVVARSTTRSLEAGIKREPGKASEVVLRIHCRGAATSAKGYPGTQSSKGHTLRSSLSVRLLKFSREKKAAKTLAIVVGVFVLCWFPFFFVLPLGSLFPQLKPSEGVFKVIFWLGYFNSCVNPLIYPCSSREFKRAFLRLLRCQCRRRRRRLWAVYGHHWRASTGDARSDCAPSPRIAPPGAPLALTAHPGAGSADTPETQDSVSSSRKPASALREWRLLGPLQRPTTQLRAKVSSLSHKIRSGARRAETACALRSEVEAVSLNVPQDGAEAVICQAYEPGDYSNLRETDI
T1 sequence (P43140 whole entry): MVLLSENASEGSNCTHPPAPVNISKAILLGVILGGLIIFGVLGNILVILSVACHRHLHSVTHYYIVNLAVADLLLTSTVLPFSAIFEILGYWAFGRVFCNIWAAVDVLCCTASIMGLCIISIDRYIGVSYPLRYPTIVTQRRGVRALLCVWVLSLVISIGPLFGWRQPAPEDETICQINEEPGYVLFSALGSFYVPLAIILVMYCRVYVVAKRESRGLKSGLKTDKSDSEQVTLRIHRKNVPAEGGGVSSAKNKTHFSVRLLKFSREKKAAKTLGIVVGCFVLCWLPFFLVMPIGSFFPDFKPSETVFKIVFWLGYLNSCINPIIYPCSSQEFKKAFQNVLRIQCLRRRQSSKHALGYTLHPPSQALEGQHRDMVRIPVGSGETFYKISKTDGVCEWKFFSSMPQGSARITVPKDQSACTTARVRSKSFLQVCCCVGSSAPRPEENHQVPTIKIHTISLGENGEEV
In words: Displacement of [3H]-prazosin from Wistar rat cerebral cortex membranes alpha1 adrenoceptor by liquid scintillation counting method. Set-up: species or system Membrane. A general note: Displacement assays read how much labelled ligand stays bound in the presence of the test substance.

For data set [2], the system named is Mus musculus. In words: Antidepressant-like activity in ip dosed Albino Swiss CD-1 mouse assessed as decrease in immobility time administered […] prior to test measured for last 4 mins of 6 mins observation by forced swim test (reference value: 153.9 to 201.9 secs). It is filed as functional.
Data set [3] concerns Rattus norvegicus. In words: Antidepressant-like activity in ip dosed Wistar rat assessed as decrease in immobility time administered 45 mins prior to test measured for last 4 mins of 6 mins observation by forced swim test (reference value: 153.9 to 201.9 secs). It is filed as functional.
The test system of data set [4] is Mus musculus. As to the kind of experiment: Anxiolytic-like activity in ip dosed Albino Swiss CD-1 mouse assessed as increase in number of punished crossings administered for 30 mins prior to test measured for 1 min by four-plate test. It is filed as functional. The method, boiled down: (§1)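 Four-plate test in mice, i.p., 30 min before test; vehicle 0.9% NaCl; doses 1.25–10 mg/kg; number of punished crossings counted; mean ± SEM, n = 8–10 mice per group; ANOVA F statistics.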

The target in data set [5] is T2, 5-hydroxytryptamine receptor 2A (Homo sapiens, UniProt P28223). In words: biochemical. Format: cell-based, HEK293.
Data set [6] deals with 5-hydroxytryptamine receptor 6 (Homo sapiens, UniProt P50406). In words: Displacement of [3H]LSD from recombinant human 5-HT6 receptor expressed in CHO cells cell membranes after 60 mins by liquid scintillation counting method.
Data set [7] has as its target 5-hydroxytryptamine receptor 7 (Homo sapiens, UniProt P34969). In words: biochemical. It is filed as cell-based, CHO.
For data set [8], the target named is D(2) dopamine receptor (Homo sapiens, UniProt P14416). As to the kind of experiment: Displacement of [3H]methylspiperonee from recombinant human D2 receptor expressed in HEK293 cells cell membranes after 60 mins by liquid scintillation counting method.
For data set [9], the target named is T3, Alpha-1A adrenergic receptor (Homo sapiens, UniProt P35348).
T3 sequence (P35348 whole entry): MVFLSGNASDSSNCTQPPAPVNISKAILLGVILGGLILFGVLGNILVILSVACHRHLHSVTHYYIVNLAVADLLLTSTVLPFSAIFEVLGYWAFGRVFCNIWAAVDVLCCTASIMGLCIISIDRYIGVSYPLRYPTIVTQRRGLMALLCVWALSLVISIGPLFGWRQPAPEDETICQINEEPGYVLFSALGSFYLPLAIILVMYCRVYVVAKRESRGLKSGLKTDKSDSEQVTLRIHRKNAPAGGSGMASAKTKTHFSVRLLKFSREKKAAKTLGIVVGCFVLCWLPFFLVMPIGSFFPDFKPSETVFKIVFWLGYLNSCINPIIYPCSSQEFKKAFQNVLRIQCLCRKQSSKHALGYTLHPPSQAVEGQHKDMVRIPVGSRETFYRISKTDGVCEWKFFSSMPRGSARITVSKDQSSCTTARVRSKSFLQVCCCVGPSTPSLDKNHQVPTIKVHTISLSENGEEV
In words: Displacement of [3H]prazosin from recombinant human alpha1 adrenoceptor expressed in CHO cell membranes after 30 mins by liquid scintillation counting method.

The test system of data set [10] is Mus musculus. In words: Anticonvulsant activity in Albino Swiss CD-1 mouse assessed as protection against 50 Hz current-induced seizure at 45 mg/kg, ip. Format: functional, organism-based.
The target in data set [11] is T2, 5-hydroxytryptamine receptor 2A. As to the kind of experiment: Antagonist activity at human 5-HT2A receptor expressed in CHO-K1 cells co-expressing Galpha16 assessed as decrease in serotonin calcium mobilization preincubated for 30 mins followed by serotonin challenge measured for 30 secs by aequorin-derived luminescence assay. It is filed as functional, cell-based. (In general: A change in cytosolic calcium serves as a functional read-out for many receptors and channels.)

Data set [12] concerns Mus musculus. As to the kind of experiment: Antidepressant-like activity in Albino Swiss CD-1 mouse assessed as immobility time at 5 mg/kg, ip administered 30 mins prior to test measured for last 4 mins of 6 mins observation by forced swim test (reference value: 153.9 to 201.9 secs). It is filed as functional.
Data set [13] has as its system Mus musculus. As to the kind of experiment: Antidepressant-like activity in Albino Swiss CD-1 mouse assessed as immobility time at 10 mg/kg, ip administered 30 mins prior to test measured for last 4 mins of 6 mins observation by forced swim test (reference value: 153.9 to 201.9 secs). It is filed as functional.
For data set [14], the system named is Mus musculus. In words: Antidepressant-like activity in Albino Swiss CD-1 mouse assessed as immobility time at 20 mg/kg, ip administered 30 mins prior to test measured for last 4 mins of 6 mins observation by forced swim test (reference value: 153.9 to 201.9 secs). It is filed as functional.
In data set [15] the test system is Mus musculus. In words: Anxiolytic-like activity in Albino Swiss CD-1 mouse assessed as increase in number of punished crossings at 5 to 10 mg/kg, ip administered for 30 mins prior to test measured for 1 min by four-plate test. Format: functional, organism-based. The method, boiled down: as §1
For data set [16], the system named is Mus musculus. As to the kind of experiment: Toxicity in Albino Swiss CD-1 mouse assessed as effect on locomotory activity at 5 to 10 mg/kg, ip administered for 30 mins prior to test measured for 1 min. Format: organism-based. To be noted: in vivo. The method, boiled down:
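Mice dosed i.p. 30 min before test; vehicle groups received 0.9% NaCl. Spontaneous locomotion scored as number of crossings during a 1-min session. Each dose compared with its own vehicle group by Student t-test; mean ± SEM, n = 8–10 mice per group.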

The test system of data set [17] is Mus musculus. In words: Anticonvulsant activity in Albino Swiss CD-1 mouse assessed as protection against 50 Hz current-induced seizure at 100 mg/kg, ip. It is filed as functional, organism-based.
In data set [18] the test system is Mus musculus. As to the kind of experiment: Toxicity in Albino Swiss CD-1 mouse assessed as death at 30 to 100 mg/kg, ip. It is filed as organism-based. The conditions noted are these: in vivo. The method, boiled down:
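Deaths counted in mice during maximal electroshock (MES) seizure testing after i.p. dosing, 6 mice per dose (3 or 1 at some top doses); recorded as number dead/number tested alongside protection and rotarod motor impairment (10 rpm); untreated control group included.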

Data set [19] relates to Mus musculus. As to the kind of experiment: Anticonvulsant activity in ip dosed Albino Swiss CD-1 mouse assessed as dose required to protect against 50 Hz current-induced seizure. To be noted: Swiss CD-1, ip. It is filed as functional.
Data set [20] in a line: Neurotoxicity in ip dosed Albino Swiss CD-1 mouse assessed as minimum dose required to induce motor impairment treated 30 mins prior to test by rotarod test. Format: toxicity, organism-based. The conditions noted are these: in vivo.
Data set [21] is described as follows: Protection index, ratio of TD50 for motor impairment in ip dosed Swiss albino CD-1 mouse to ED50 for protection against 50 Hz current-induced seizures in ip dosed Swiss albino CD-1 mouse. It is filed as toxicity, organism-based, Swiss CD-1. To be noted: in vivo, read-out: Ratio TD50/ED50.
Data set [22] has as its system Mus musculus. In words: Neurotoxicity in Albino Swiss CD-1 mouse assessed as motor impairment at 100 mg/kg, ip treated 30 mins prior to test by rotarod test. It is filed as toxicity, organism-based. The conditions noted are these: in vivo, 0.5 h. On the technique in general: In the rotarod test animals must keep their balance on a rotating rod.
In data set [23] the target is T4, 5-hydroxytryptamine receptor 1A (Homo sapiens) (UniProt P08908).
T4 sequence (whole entry): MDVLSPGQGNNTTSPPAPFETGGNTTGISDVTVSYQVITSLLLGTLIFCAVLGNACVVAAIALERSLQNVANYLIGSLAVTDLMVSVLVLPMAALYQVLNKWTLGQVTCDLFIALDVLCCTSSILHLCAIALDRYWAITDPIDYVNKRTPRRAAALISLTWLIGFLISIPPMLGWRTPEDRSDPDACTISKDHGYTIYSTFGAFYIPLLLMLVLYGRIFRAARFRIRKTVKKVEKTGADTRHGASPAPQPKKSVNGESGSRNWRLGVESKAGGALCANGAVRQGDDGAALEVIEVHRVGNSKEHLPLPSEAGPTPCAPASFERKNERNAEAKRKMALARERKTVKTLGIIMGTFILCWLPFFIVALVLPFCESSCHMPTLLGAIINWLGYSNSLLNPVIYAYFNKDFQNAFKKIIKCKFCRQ
As to the kind of experiment: Displacement of [3H]8-OH-DPAT from recombinant human 5-HT1A receptor expressed in HEK293 cell membranes at 10^-5 M after 60 mins by liquid scintillation counting method.

T2 sequence (P28223 whole entry): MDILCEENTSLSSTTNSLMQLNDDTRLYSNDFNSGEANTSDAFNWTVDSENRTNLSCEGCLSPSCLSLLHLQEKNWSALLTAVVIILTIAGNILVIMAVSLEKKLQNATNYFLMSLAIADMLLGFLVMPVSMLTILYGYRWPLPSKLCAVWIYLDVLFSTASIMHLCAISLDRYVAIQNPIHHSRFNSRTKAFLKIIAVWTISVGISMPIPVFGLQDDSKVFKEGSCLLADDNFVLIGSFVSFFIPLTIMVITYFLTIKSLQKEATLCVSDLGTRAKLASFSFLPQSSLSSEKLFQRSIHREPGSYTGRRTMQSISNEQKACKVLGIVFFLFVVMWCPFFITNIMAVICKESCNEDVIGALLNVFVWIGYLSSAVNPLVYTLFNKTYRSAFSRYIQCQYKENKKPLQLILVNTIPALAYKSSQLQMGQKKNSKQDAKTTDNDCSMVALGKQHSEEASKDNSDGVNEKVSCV
Sequence of 5-hydroxytryptamine receptor 6 (P50406 whole entry): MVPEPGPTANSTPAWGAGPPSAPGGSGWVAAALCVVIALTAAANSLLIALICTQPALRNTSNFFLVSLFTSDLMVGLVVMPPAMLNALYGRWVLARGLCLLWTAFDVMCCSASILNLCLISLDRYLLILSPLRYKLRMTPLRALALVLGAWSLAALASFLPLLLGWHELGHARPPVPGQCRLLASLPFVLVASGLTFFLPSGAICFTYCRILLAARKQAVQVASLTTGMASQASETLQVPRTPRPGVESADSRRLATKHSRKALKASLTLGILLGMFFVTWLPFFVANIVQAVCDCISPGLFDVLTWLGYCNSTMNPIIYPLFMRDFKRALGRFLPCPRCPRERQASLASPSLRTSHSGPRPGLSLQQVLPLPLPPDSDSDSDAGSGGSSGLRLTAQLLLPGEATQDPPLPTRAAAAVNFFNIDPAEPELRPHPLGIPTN
Sequence of D(2) dopamine receptor (P14416 whole entry): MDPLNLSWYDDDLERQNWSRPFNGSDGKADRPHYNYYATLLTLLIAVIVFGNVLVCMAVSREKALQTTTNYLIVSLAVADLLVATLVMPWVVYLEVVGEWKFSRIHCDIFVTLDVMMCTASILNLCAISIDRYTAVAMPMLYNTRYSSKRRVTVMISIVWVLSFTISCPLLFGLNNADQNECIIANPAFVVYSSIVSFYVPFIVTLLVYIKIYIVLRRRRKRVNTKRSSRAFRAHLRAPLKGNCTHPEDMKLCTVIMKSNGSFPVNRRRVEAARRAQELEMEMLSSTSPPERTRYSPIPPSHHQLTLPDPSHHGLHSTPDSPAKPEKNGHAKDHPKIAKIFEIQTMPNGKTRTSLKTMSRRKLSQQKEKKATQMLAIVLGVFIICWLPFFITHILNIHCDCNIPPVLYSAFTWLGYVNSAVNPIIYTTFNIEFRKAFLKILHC
Sequence of 5-hydroxytryptamine receptor 7 (P34969 whole entry): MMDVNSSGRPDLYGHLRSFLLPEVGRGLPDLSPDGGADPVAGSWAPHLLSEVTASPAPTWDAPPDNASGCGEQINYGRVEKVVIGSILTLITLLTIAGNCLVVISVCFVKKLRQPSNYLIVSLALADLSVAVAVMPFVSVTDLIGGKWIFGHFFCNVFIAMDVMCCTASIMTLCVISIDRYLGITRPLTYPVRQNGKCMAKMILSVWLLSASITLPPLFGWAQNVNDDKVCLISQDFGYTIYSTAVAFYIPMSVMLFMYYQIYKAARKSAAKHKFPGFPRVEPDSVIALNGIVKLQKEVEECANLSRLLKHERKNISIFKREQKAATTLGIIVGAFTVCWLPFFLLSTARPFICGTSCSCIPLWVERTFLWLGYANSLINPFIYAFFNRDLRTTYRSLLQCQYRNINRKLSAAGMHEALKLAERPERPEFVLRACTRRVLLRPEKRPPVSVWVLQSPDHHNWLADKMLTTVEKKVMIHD

In the case of `COc1ccccc1N1CCN(CCOCCOc2c(C)cccc2C)CC1.Cl`, the Ki in [1] was 0.023 µM. Also, the ED turned out to be 2.5 mg/kg in data set [2], 5 mg/kg in [3] and 2.5 mg/kg in data set [4].
With `Cc1cccc(OCCOCCN2CCN(CCc3ccccc3)CC2)c1C.Cl.Cl`, the Ki in data set [5] was determined as 0.22 µM; in data set [6] it was 0.2 µM; in data set [7] it was 0.388 µM; in data set [8], 1.21 µM; in data set [9], 0.036 µM. Besides, the result in data set [10] and in [17] was Active. For the same compound, in data set [11], the IC50 was found to be 6.97 µM. Besides, the Time in [12] is listed as 157.6 s; in [13] it was 161.1 s; in data set [14], 162.1 s. Also, in [15], the result was inactive. Moreover, the Activity result is on record as “Non-Toxic” in data set [16], “Non-Toxic” in data set [18] and “Toxic” in data set [22]. The ED50 in data set [19] was 22.2 mg/kg. For the same compound, in data set [20], the TD50 at 0.5 h turned out to be 35.5 mg/kg. The selectivity ratio in data set [21] worked out at 1.6. In addition, the inhibition entry in [23] is “inactive”.

By Ki is commonly meant the dissociation constant of the complex between target and ligand, obtained from inhibition or displacement. What is called IC50 is the midpoint of a concentration-inhibition curve. Broadly, the ED50 is the midpoint of the dose-response relation. As usually defined, the TD50 is the 50% point of the dose-response relation for the toxic effect studied.
